Test results reported in PubChem BioAssay.
Results filed as inconclusive are left out. Calls of active or inactive are those of the source.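 Rule for the calls, unless noted: active = RAM network inhibition above 8.4% in each of two replicates, 3 SD over the compound average; inconclusive = above 8.4% inhibition in only one replicate; inactive = 8.4% inhibition or less in each replicate.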

Experiments:
[1] = S. cerevisiae growth inhibition in permissive medium (OD615), pilot counter-assay for S. cerevisiae lifespan shortening project, permissive growth control (AID 705;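 active = growth inhibition above 25% in both replicates, a cutoff set 3 SD above the mean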); details: OD615, 24 h, at 10 µM, hits give high values
In short: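 System: Engineered DeaD yeast | Buffer or medium: SC raffinose/galactose permissive medium | Incubation: Cells pre-grown 4 h, then 24 h compound exposure, 30 °C humidified | Measured by: Absorbance (optical density) at 615 nm | Read-out: Reduction in yeast growth (OD615)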

[2] = S. cerevisiae growth inhibition in restrictive medium, OD615, pilot screen, restrictive growth control, yeast lifespan reduction project (AID 706;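 active = growth inhibition above a set limit, 3 SD over mean compound inhibition, in both replicates, cut at about 43% in these data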;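 note: modified DeaD lifespan yeast strain shifted to restrictive glucose medium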); details: OD615, 48 h, at 10 µM, hits give high values
In short: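 Material: modified S. cerevisiae; Medium: glucose-based CSMM-D restrictive medium; Compound dosing: one concentration, 10 µM final, 0.25% DMSO; Incubation: 48 h compound exposure at 30 °C; Measured by: OD615.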

[3] = doxorubicin toxicity protection in MRP-1 cells – H69AR cells, CellTiter-Glo, duplicate, MRP-1 activator project, pilot screen (AID 807;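 active = viability increase at or above a cutoff of the median across tested compounds plus 3 SD, cut at about 8.5% in these data, passing the limit was not always enough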;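 note: compound pretreatment 18-22 h then 72 h combined with doxorubicin; 0% = doxorubicin alone and 100% = vehicle without doxorubicin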); details: H69AR viability with doxorubicin, CellTiter-Glo luminescence; at 10 µM; hits give high values
[4] = viability of HCT116 without oncogenic beta-catenin – human colon tumor cells, pilot screen (AID 823;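 active = cell viability at or below a set limit in both duplicate runs, the limit being the all-compound median minus 4 SD, cut at about 23% in these data, passing the limit was not always enough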;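 note: 0% = wells killed by 20 µM Hyamine and 100% = untreated DMSO cell wells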); details: HCT116 beta-catenin knockout viability, CellTiter-Glo, 60 h; at 10 µM; hits give low values
[5] = viability of PTEN-null HCT116 cells – cell-based, HCT116 clonal line, CellTiter-Glo, pilot screen (AID 824;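 active = viability at or below 27.92% in each of two runs, the all-compound median minus 4 SD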;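 note: 0% = 20 µM Hyamine control and 100% = vehicle cell control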); details: HCT116 PTEN-deleted viability, 60 h, at 10 µM, hits give low values
[6] = RAM pathway blockade in budding yeast – dse1pr::URA3 reporter, 5-FOA selection, pilot screen (AID 869;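 active = inhibition over a set limit, the all-compound mean plus 3 SD, in both replicate runs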;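 note: 0% = DMSO wells with no growth and 100% = 10 µM 1-NA-PP1 with full growth; RAM network block rescues cells from 5-FOA so hits raise OD615 growth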); details: S. cerevisiae dse1pr::URA3 5-FOA growth, OD615, 2 d; at 10 µM; hits give high values; strain carries analog-sensitive mutant Cbk1 kinase
[7] = RAM signaling pathway blockade in yeast – S. cerevisiae, Pdr1DBD-CYC8 efflux-inhibited sensitized strain, primary screen (AID 1298);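 note: 0% = DMSO untreated cells without growth and 100% = 10 µM 1-NA-PP1 full growth; higher means more yeast growth rescued from 5-FOA killing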; details: S. cerevisiae cbk1-as DSE1-URA3 strain, 5-FOA growth OD615, 2 d; at 50 µM; hits give high values

CCOC(=O)N1CCN(CC(=O)Nc2cc3c(cc2C(C)=O)OCO3)CC1
inactive: growth inhibition [1] 2.37% | growth inhibition [2] 13% | viability increase [3] -3.17% | viability [4] 94.2% | viability [5] 98.9% | inhibition [6] 0.555% | RAM network inhibition [7] 2.4%

COC(=O)c1ccc(NC(=O)CSc2nnc(COc3ccc4c(c3)CCCC4)o2)cc1
inactive: growth inhibition [1] -2.11% | growth inhibition [2] -2.11% | viability increase [3] -3.92% | viability [4] 97.8% | viability [5] 96.7% | inhibition [6] 3.43% | RAM network inhibition [7] 4.19%

Cc1cc(C)c2c(CC(=O)O)coc2c1
inactive: growth inhibition [1] -5.72% | growth inhibition [2] 10.2% | viability increase [3] 0.24% | viability [4] 93.9% | viability [5] 105% | inhibition [6] 2.03% | RAM network inhibition [7] 0.98%

COCCN1C(=O)c2oc3ccccc3c(=O)c2C1c1cccc(O)c1 (stereo unspecified)
inactive: growth inhibition [1] -7% | growth inhibition [2] -8.97% | viability increase [3] -0.6% | viability [4] 107% | viability [5] 94.3% | inhibition [6] 1.1% | RAM network inhibition [7] 2.85%

Cc1cccc(NC(=O)CN2CCN(CC(=O)Nc3cccc(C)c3)CC2)c1
inactive: growth inhibition [1] -14.3% | growth inhibition [2] -10% | viability increase [3] -4.48% | viability [4] 90.1% | viability [5] 98% | inhibition [6] 0.165% | RAM network inhibition [7] 2.17%

CCCCN1C(=O)/C(=C2\SC(N3CCCCC3)=NC2=O)c2ccccc21
inactive: growth inhibition [1] -4.39% | growth inhibition [2] 14.6% | viability increase [3] -2.31% | viability [4] 48.4% | viability [5] 45.8% | inhibition [6] 1.53% | RAM network inhibition [7] 3.38%

Cc1ccc(CC2CC(=O)N(c3cc(C)on3)C2=O)cc1 (stereo unspecified)
inactive: growth inhibition [1] -17.8% | growth inhibition [2] -19.9% | viability increase [3] 0.79% | viability [4] 100% | viability [5] 94% | inhibition [6] 1.73% | RAM network inhibition [7] -0.79%

COCCCN1Cc2cccc(C(=O)O)c2C1=O
inactive: growth inhibition [1] 1.16% | growth inhibition [2] 4.03% | viability increase [3] -2.13% | viability [4] 103% | viability [5] 102% | inhibition [6] 0.525% | RAM network inhibition [7] 7.02%

CCOc1ccc(C2CC(c3cccc(OC)c3)n3nc(N)nc3N2)cc1 (stereo unspecified)
inactive: growth inhibition [1] 0.02% | growth inhibition [2] 5.62% | viability increase [3] 0.88% | viability [4] 109% | viability [5] 92.3% | inhibition [6] 0.875% | RAM network inhibition [7] 4.58%

Cc1nn(C(=O)CN2C(=O)c3ccccc3C2=O)c(C)c1Br
inactive: growth inhibition [1] -4.13% | growth inhibition [2] 3.1% | viability increase [3] -1.05% | viability [4] 101% | viability [5] 103% | inhibition [6] 0.84% | RAM network inhibition [7] 4.29%

CC1CCN(C(=O)c2cc(-c3ccccc3O)on2)CC1
inactive: growth inhibition [1] -10.2% | growth inhibition [2] 9.11% | viability increase [3] -0.44% | viability [4] 108% | viability [5] 91.5% | inhibition [6] 0.335% | RAM network inhibition [7] -2.14%

O=C(O)c1cc(Cl)c(Cl)cc1C(=O)N1CCOCC1
inactive: growth inhibition [1] -26.1% | growth inhibition [2] -13.7% | viability increase [3] -0.17% | viability [4] 94% | viability [5] 89.5% | inhibition [6] 1.38% | RAM network inhibition [7] 1.67%

Cc1ccc(/C(O)=C2/C(=O)C(=O)N(CCN3CCOCC3)C2c2cccnc2)cc1 (stereo unspecified)
inactive: growth inhibition [1] 6.32% | growth inhibition [2] 4.34% | viability increase [3] 0.49% | viability [4] 93.5% | viability [5] 102% | inhibition [6] -0.11% | RAM network inhibition [7] 0.7%

CC(C)CCNC(=O)Cn1cc2c(n1)CCCCC2
inactive: growth inhibition [1] 3.78% | growth inhibition [2] 2.78% | viability increase [3] -1.8% | viability [4] 106% | viability [5] 100% | inhibition [6] 1.82% | RAM network inhibition [7] 1.38%

COc1ccc(Cl)cc1S(=O)(=O)N1CCN(C)CC1
inactive: growth inhibition [1] 1.3% | growth inhibition [2] -7.12% | viability increase [3] -2.26% | viability [4] 100% | viability [5] 86.8% | inhibition [6] 1.67% | RAM network inhibition [7] 5.97%

COc1ccccc1C(=O)Nc1ccc2oc(-c3ccc(F)cc3)nc2c1
inactive: growth inhibition [1] -2.88% | growth inhibition [2] 0.83% | viability increase [3] -2.78% | viability [4] 96% | viability [5] 96.5% | inhibition [6] 2.88% | RAM network inhibition [7] 1.85%

CC1(C)CCCC2=C1CC1C(=O)N(O)C(=O)C1C2 (stereo unspecified)
inactive: growth inhibition [1] -8.79% | growth inhibition [2] -12.1% | viability increase [3] -1.21% | viability [4] 102% | viability [5] 87.8% | inhibition [6] 1.96% | RAM network inhibition [7] 1.62%

CC(=O)NC(O)C(=O)c1ccccc1 (stereo unspecified)
inactive: growth inhibition [1] 5.71% | growth inhibition [2] 3.38% | viability increase [3] -2.24% | viability [4] 97% | viability [5] 89.6% | inhibition [6] -0.095% | RAM network inhibition [7] 3.35%

CCNc1nc(C)c2cc(Br)c(=O)n(CC)c2n1
inactive: growth inhibition [1] -2.64% | growth inhibition [2] -8.07% | viability increase [3] -6.29% | viability [4] 66.4% | viability [5] 64.6% | inhibition [6] 0.44% | RAM network inhibition [7] 7.93%

O=C(O)CN1C(=O)COc2cc(S(=O)(=O)N3CCCC3)ccc21
inactive: growth inhibition [1] 4.97% | growth inhibition [2] -0.475% | viability increase [3] 0.05% | viability [4] 94.8% | viability [5] 102% | inhibition [6] 0% | RAM network inhibition [7] 2.14%

CSc1nnc(Cn2c(=O)sc3ccccc32)n1C
inactive: growth inhibition [1] -4.88% | growth inhibition [2] -13% | viability increase [3] -1.82% | viability [4] 109% | viability [5] 99.4% | inhibition [6] 1.94% | RAM network inhibition [7] 6.98%

CCCC(=O)Nc1nc2ccc(OC)cc2s1
inactive: growth inhibition [1] -15.5% | growth inhibition [2] -17.6% | viability increase [3] 1.29% | viability [4] 93.8% | viability [5] 80.7% | inhibition [6] 0.5% | RAM network inhibition [7] 2.32%

N#CC(c1nc2ccccc2nc1N1CCCC1)S(=O)(=O)c1ccccc1 (stereo unspecified)
inactive: growth inhibition [1] -17.2% | growth inhibition [2] -3.85% | viability increase [3] -4.56% | viability [4] 81.9% | viability [5] 84.5% | inhibition [6] 0.815% | RAM network inhibition [7] 5.73%

COC(=O)C1=C(C)NC(=O)NC1c1cn(-c2ccccc2)nc1-c1cccs1 (stereo unspecified)
inactive: growth inhibition [1] 1.5% | growth inhibition [2] 7.83% | viability increase [3] -1.94% | viability [4] 85.6% | viability [5] 82.4% | inhibition [6] 2.37% | RAM network inhibition [7] 5.72%

CCCCN(CC)CCNC(=O)c1cc2c(=O)n(C)c3ccccc3c2n1C
inactive: growth inhibition [1] 2.65% | growth inhibition [2] -6.07% | viability increase [3] -5.86% | viability [4] 49% | viability [5] 48.6% | inhibition [6] 0.8% | RAM network inhibition [7] 0.41%

Cn1cnnc1SCC(=O)c1ccc2c(c1)CCCC2
inactive: growth inhibition [1] -1.79% | growth inhibition [2] 12.5% | viability increase [3] -1.07% | viability [4] 105% | viability [5] 96.6% | inhibition [6] 0.17% | RAM network inhibition [7] 4.35%

Cc1cc(NC(=O)CSc2nnc(Cc3cccn3C)n2CCc2ccccc2)no1
inactive: growth inhibition [1] 6.44% | growth inhibition [2] 14.2% | viability increase [3] -2.85% | viability [4] 93.2% | viability [5] 89.4% | inhibition [6] 0.955% | RAM network inhibition [7] 7.83%

Cn1c(NC(=O)C2CC2)cc(=O)n(C)c1=O
inactive: growth inhibition [1] 0.21% | growth inhibition [2] 1.9% | viability increase [3] -0.62% | viability [4] 99% | viability [5] 104% | inhibition [6] 1.01% | RAM network inhibition [7] -1.84%

CCCCCn1c(SC(C)C(C)=O)nc2c1c(=O)[nH]c(=O)n2C (stereo unspecified)
inactive: growth inhibition [1] -25.6% | growth inhibition [2] -33.8% | viability increase [3] -0.88% | viability [4] 94.4% | viability [5] 88% | inhibition [6] 2.36% | RAM network inhibition [7] 2.16%

Cn1c(=O)c2cc(S(=O)(=O)NC(C(=O)N3CCCCCC3)c3ccccc3)ccc2n(C)c1=O (stereo unspecified)
inactive: growth inhibition [1] -16.6% | growth inhibition [2] -23.3% | viability increase [3] -1.22% | viability [4] 104% | viability [5] 89.1% | inhibition [6] 0.175% | RAM network inhibition [7] 2.61%

Cc1ccc(C(=O)CSC2=NC(N)=C(C#N)C3(CCCCC3)C2C(N)=O)cc1 (stereo unspecified)
active: growth inhibition [2] 51%
inactive: growth inhibition [1] 17.7% | viability increase [3] -4.6% | viability [4] 89.6% | viability [5] 97.6% | inhibition [6] 0.27% | RAM network inhibition [7] 9.3%

CCCOC(=O)C1=C(C)NC2=C(C(=O)CC(C)(C)C2)C1c1ccc(N(C)C)cc1 (stereo unspecified)
inactive: growth inhibition [1] -2.65% | growth inhibition [2] 0.07% | viability increase [3] -2.59% | viability [4] 90.8% | viability [5] 80.9% | inhibition [6] -0.505% | RAM network inhibition [7] 6.21%

Cc1ccc2oc3c(c(=O)c2c1)C(c1ccc(F)cc1)N(CCCN1CCOCC1)C3=O (stereo unspecified)
inactive: growth inhibition [1] -3.52% | growth inhibition [2] -0.585% | viability increase [3] -4.72% | viability [4] 91% | viability [5] 89.6% | inhibition [6] 0.595% | RAM network inhibition [7] 0.29%
